Measurements taken from paper PMC10883374 (Science Advances, 2022).

What was measured:
[1] = target: dSAMTOR (WT, full-length) (Drosophila melanogaster, UniProt Q9W138); assay: ITC ligand binding, WT dSAMTOR; settings: ITC, 25°C, WT dSAMTOR
Method in brief: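 Full-length dSAMTOR was expressed as His6-SUMO fusion in E. coli BL21 (DE3), Ni-NTA purified, tag-cleaved, then gel-filtered into 10 mM Hepes pH 7.5, 150 mM NaCl, 1 mM DTT. ITC ran at 25°C: 20 × 2 µl injections of 1 mM SAM or SAH into 0.2 mM protein, discarding an initial 0.8 µl injection, with a buffer background titration. Single-site nonlinear least-squares fit gave ΔH, n and Kd.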

[2] = target: N-terminal truncated dSAMTOR (Δ1-64) (Drosophila melanogaster, UniProt Q9W138); assay: ITC ligand binding, Δ1-64 dSAMTOR; settings: ITC, 25°C, Δ1-64 dSAMTOR
Method in brief: (§1)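 Tag-free dSAMTOR, expressed as His6-SUMO fusion in E. coli BL21(DE3), purified by Ni-NTA and gel filtration into 10 mM Hepes pH 7.5, 150 mM NaCl, 1 mM DTT. At 25°C, 1 mM SAM or SAH was titrated into 0.2 mM protein over 20 injections, with a background titration into buffer. Single-site fit gave Kd, ΔH and n; ΔG and ΔS were calculated. Runs: three for measurable binding, two for undetectable binding.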

V66W/E67P mutant dSAMTOR = V66W/E67P mutant dSAMTOR (Drosophila melanogaster, UniProt Q9W138, E67P/V66W); assay: ITC ligand binding, V66W/E67P dSAMTOR; settings: ITC, 25°C, V66W/E67P dSAMTOR
Method in brief: as §1

R73A mutant dSAMTOR = R73A mutant dSAMTOR (Drosophila melanogaster, UniProt Q9W138, R73A); assay: ITC ligand binding, R73A dSAMTOR; settings: 25°C, ND = not detected
Method in brief: as §1

D150A mutant dSAMTOR = D150A mutant dSAMTOR (Drosophila melanogaster, UniProt Q9W138, D150A); assay: ITC ligand binding, D150A dSAMTOR; settings: 25°C, ND = not detected
Method in brief: as §1

D162A mutant dSAMTOR = D162A mutant dSAMTOR (Drosophila melanogaster, UniProt Q9W138, D162A); assay: ITC ligand binding, D162A dSAMTOR; settings: 25°C, ND = not detected
Method in brief: as §1

L151A mutant dSAMTOR = L151A mutant dSAMTOR (Drosophila melanogaster, UniProt Q9W138, L151A); assay: ITC ligand binding, L151A dSAMTOR; settings: 25°C, ND = not detected
Method in brief: as §1

L163A mutant dSAMTOR = L163A mutant dSAMTOR (Drosophila melanogaster, UniProt Q9W138, F163A); assay: ITC ligand binding, L163A dSAMTOR; settings: 25°C, L163A dSAMTOR (text b27: F163A), ND = not detected
Method in brief: as §1

L197A mutant dSAMTOR = L197A mutant dSAMTOR (Drosophila melanogaster, UniProt Q9W138, L197A); assay: ITC ligand binding, L197A dSAMTOR; settings: 25°C, ND = not detected
Method in brief: as §1

Y201A mutant dSAMTOR = Y201A mutant dSAMTOR (Drosophila melanogaster, UniProt Q9W138, Y201A); assay: ITC ligand binding, Y201A dSAMTOR
Method in brief: as §1

M202A mutant dSAMTOR = M202A mutant dSAMTOR (Drosophila melanogaster, UniProt Q9W138, M202A); assay: ITC ligand binding, M202A dSAMTOR; settings: 25°C, ND = not detected
Method in brief: as §1

F135A mutant dSAMTOR = F135A mutant dSAMTOR (Drosophila melanogaster, UniProt Q9W138, F135A); assay: ITC ligand binding, F135A dSAMTOR; settings: ITC
Method in brief: as §1

hSAMTOR = settings: read-out: dissociation constant (Kd); cited from earlier work
[3] = target: T1, hSAMTOR (WT) interaction with GATOR1-KICSTOR (Homo sapiens, UniProt Q1RMZ1); settings: previous cell biology data; cited from earlier work
T1 sequence (Q1RMZ1 1-405): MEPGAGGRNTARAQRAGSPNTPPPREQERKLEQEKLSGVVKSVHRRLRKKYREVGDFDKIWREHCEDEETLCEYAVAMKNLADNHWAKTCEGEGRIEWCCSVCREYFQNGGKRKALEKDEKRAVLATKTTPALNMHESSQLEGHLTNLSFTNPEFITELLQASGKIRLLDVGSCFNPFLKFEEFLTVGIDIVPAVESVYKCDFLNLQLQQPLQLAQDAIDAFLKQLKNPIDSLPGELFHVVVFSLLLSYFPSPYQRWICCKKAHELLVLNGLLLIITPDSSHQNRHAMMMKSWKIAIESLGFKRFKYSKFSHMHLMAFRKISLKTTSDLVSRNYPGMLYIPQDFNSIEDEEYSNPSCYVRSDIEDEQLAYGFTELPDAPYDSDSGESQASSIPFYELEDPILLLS

Chain of Y201A mutant dSAMTOR (Q9W138 whole entry Y201A): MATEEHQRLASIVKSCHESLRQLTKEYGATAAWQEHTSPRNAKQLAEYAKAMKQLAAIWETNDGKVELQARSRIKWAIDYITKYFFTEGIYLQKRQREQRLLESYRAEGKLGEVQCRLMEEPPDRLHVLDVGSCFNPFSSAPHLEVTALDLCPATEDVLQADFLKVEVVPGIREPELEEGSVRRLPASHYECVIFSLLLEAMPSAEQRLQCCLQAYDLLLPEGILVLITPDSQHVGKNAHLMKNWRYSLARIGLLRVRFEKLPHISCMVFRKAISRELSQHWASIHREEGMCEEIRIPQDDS
Chain of F135A mutant dSAMTOR (Q9W138 whole entry F135A): as the sequence (Q9W138 whole entry Y201A) above, with F135A, A201Y counted along it
Chain of V66W/E67P mutant dSAMTOR (Q9W138 whole entry V66W/E67P): as the sequence (Q9W138 whole entry Y201A) above, with V66W, E67P, A201Y counted along it
Chain of dSAMTOR (WT, full-length) (Q9W138 whole entry, the tested form may be a part): as the sequence (Q9W138 whole entry Y201A) above, with A201Y counted along it
Chain of N-terminal truncated dSAMTOR (Δ1-64) (Q9W138 65-302, stated change not applied): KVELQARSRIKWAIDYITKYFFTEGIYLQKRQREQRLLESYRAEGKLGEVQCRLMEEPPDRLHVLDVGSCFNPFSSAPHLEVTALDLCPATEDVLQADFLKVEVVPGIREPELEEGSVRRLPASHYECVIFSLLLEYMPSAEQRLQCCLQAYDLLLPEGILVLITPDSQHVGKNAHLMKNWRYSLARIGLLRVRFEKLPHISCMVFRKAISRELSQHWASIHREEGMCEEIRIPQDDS
Chain of D162A mutant dSAMTOR (Q9W138 whole entry D162A): as the sequence (Q9W138 whole entry Y201A) above, with D162A, A201Y counted along it
Chain of L151A mutant dSAMTOR (Q9W138 whole entry L151A): as the sequence (Q9W138 whole entry Y201A) above, with L151A, A201Y counted along it
Chain of D150A mutant dSAMTOR (Q9W138 whole entry D150A): as the sequence (Q9W138 whole entry Y201A) above, with D150A, A201Y counted along it
Chain of L163A mutant dSAMTOR (Q9W138 whole entry F163A): as the sequence (Q9W138 whole entry Y201A) above, with F163A, A201Y counted along it
Chain of R73A mutant dSAMTOR (Q9W138 whole entry R73A): as the sequence (Q9W138 whole entry Y201A) above, with R73A, A201Y counted along it
Chain of M202A mutant dSAMTOR (Q9W138 whole entry M202A): as the sequence (Q9W138 whole entry Y201A) above, with A201Y, M202A counted along it
Chain of L197A mutant dSAMTOR (Q9W138 whole entry L197A): as the sequence (Q9W138 whole entry Y201A) above, with L197A, A201Y counted along it

SMILES: Nc1ncnc2c1ncn2[C@@H]1O[C@H](CSCC[C@H](N)C(=O)O)[C@@H](O)[C@H]1O [SAH, S-adenosyl-L-homocysteine]
- Kd [1]: 8.7 ± 0.92 µM
- TΔS [1]: -2.99 kcal/mol
- n value [1]: 0.81 ± 0.09
- ΔH [1]: -9.94 ± 1.48 kcal/mol
- Kd [2]: 13.1 ± 0.8 µM
- TΔS [2]: -8.08 kcal/mol
- n value [2]: 0.67 ± 0.04
- ΔH [2]: -14.70 ± 1.05 kcal/mol
- Kd (V66W/E67P mutant dSAMTOR): 11.3 ± 0.37 µM
- n value (V66W/E67P mutant dSAMTOR): 1.02 ± 0.02
- ΔH (V66W/E67P mutant dSAMTOR): -5.09 ± 0.12 kcal/mol
- Kd (R73A mutant dSAMTOR): completely abolish SAH binding
- Kd (D150A mutant dSAMTOR): completely abolish SAH binding
- Kd (D162A mutant dSAMTOR): completely abolish SAH binding
- Kd (L151A mutant dSAMTOR): completely abolish SAH binding
- Kd (L163A mutant dSAMTOR): completely abolish SAH binding
- Kd (L197A mutant dSAMTOR): completely abolish SAH binding
- Kd (Y201A mutant dSAMTOR; 25°C, Y201A dSAMTOR): 67.3 ± 6.03 µM
- TΔS (Y201A mutant dSAMTOR; 25°C, Y201A dSAMTOR): 2.80 kcal/mol
- n value (Y201A mutant dSAMTOR; 25°C, Y201A dSAMTOR): 0.74 ± 0.02
- ΔH (Y201A mutant dSAMTOR; 25°C, Y201A dSAMTOR): -2.89 ± 0.17 kcal/mol
- decrease of binding affinity compared to the WT dSAMTOR (Y201A mutant dSAMTOR; Y201A vs WT dSAMTOR): 7.7 fold
- Kd (M202A mutant dSAMTOR): completely abolish SAH binding
- increase of binding affinity compared to the WT dSAMTOR (F135A mutant dSAMTOR; F135A vs WT dSAMTOR): < 2 fold
- Kd (F135A mutant dSAMTOR; 25°C, F135A dSAMTOR): 4.76 ± 0.71 µM
- TΔS (F135A mutant dSAMTOR; 25°C, F135A dSAMTOR): -1.26 kcal/mol
- n value (F135A mutant dSAMTOR; 25°C, F135A dSAMTOR): 0.80 ± 0.02
- ΔH (F135A mutant dSAMTOR; 25°C, F135A dSAMTOR): -8.52 ± 0.51 kcal/mol
- Kd (hSAMTOR): 4.6 µM
- effect of ligand binding on interaction of hSAMTOR with GATOR1-KICSTOR [3]: can disrupt the interaction of hSAMTOR with GATOR1-KICSTOR

SMILES: Nc1ncnc2c1ncn2[C@@H]1O[C@H](CO)[C@@H](O)[C@H]1O [adenosine]
- Kd [1]: no measurable binding

SMILES: CSCC[C@H](N)C(=O)O [methionine]
- Kd [1]: no measurable binding
